Assay results from ChEMBL document CHEMBL1150309, “Design, synthesis, and biological evaluation of thiophene analogues of chalcones” (Bioorg Med Chem, 2008).

How the values were obtained:
FM3A = experiment: Antiproliferative activity against mouse FM3A cells after 2 days; assay type: functional, cell-based; details: 48 h
How it was run: (§1)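 Cells suspended at 300,000–500,000 cells/mL of culture medium and mixed 1:1 with dilutions of compound. Incubated 2 days at 37 °C, then cell number counted with a Coulter counter. IC50 is the concentration giving 50% inhibition of proliferation. Values are means from dose–response curves of at least three independent experiments.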

CCRF-CEM = experiment: Antiproliferative activity against human CEM cells after 2 days; assay type: functional, cell-based; details: 48 h; how it was run: as §1
L1210 = experiment: Antiproliferative activity against mouse L1210 cells after 2 days; assay type: functional, cell-based; details: L1210, 48 h; how it was run: as §1
HeLa = experiment: Antiproliferative activity against human HeLa cells after 2 days; assay type: functional, cell-based; details: 48 h; how it was run: as §1
MOLT-4 = experiment: Antiproliferative activity against human MOLT4 cells after 2 days; assay type: functional, cell-based; details: MOLT-4, 48 h; how it was run: as §1
K562 [1] = experiment: Cell cycle arrest in human K562 cells assessed as accumulation at G0/G1 phase at 1.7 uM after 24 hrs by flow cytometry; assay type: functional
[2] = Inhibition of bovine brain tubulin polymerization for 20 mins; parameters: species or system Bos taurus
How it was run: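 Bovine brain tubulin (10 µM) preincubated with varying compound concentrations in glutamate buffer at 30 °C, then cooled to 0 °C. GTP added and mixtures warmed to 30 °C in cuvettes while assembly was followed by turbidity. IC50 is the concentration that halves the extent of assembly after 20 min.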

K562 [3] = experiment: Cell cycle arrest in human K562 cells assessed as accumulation at G2/M phase at 1.7 uM after 24 hrs by flow cytometry; assay type: functional
Bos taurus = species: Bos taurus; experiment: Displacement of [3H]colchicine from bovine brain tubulin at 1 uM
How it was run: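 Bovine brain tubulin (1 µM) incubated with compound at 1 µM and [³H]colchicine at 5 µM. Result is reported as percent inhibition of colchicine binding.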

K562 [4] = experiment: Cell cycle arrest in human K562 cells assessed as accumulation at S phase at 1.7 uM after 24 hrs by flow cytometry; assay type: functional
K562 [5] = experiment: Cell cycle arrest in human K562 cells assessed as accumulation at G2/M phase at 1.0 uM after 24 hrs by flow cytometry; assay type: functional
K562 [6] = experiment: Cell cycle arrest in human K562 cells assessed as accumulation at G0/G1 phase at 1.0 uM after 24 hrs by flow cytometry; assay type: functional
K562 [7] = experiment: Cell cycle arrest in human K562 cells assessed as accumulation at S phase at 1.0 uM after 24 hrs by flow cytometry; assay type: functional
K562 [8] = experiment: Cell cycle arrest in human K562 cells assessed as accumulation at G2/M phase at 1.3 uM after 24 hrs by flow cytometry; assay type: functional
K562 [9] = experiment: Cell cycle arrest in human K562 cells assessed as accumulation at S phase at 1.3 uM after 24 hrs by flow cytometry; assay type: functional
K562 [10] = experiment: Cell cycle arrest in human K562 cells assessed as accumulation at G0/G1phase at 1.3 uM after 24 hrs by flow cytometry; assay type: functional
K562 [11] = experiment: Cell cycle arrest in human K562 cells assessed as accumulation at G2/M phase at 2.1 uM after 24 hrs by flow cytometry; assay type: functional
K562 [12] = experiment: Cell cycle arrest in human K562 cells assessed as accumulation at G0/G1 phase at 2.1uM after 24 hrs by flow cytometry; assay type: functional
K562 [13] = experiment: Cell cycle arrest in human K562 cells assessed as accumulation at S phase at 2.1uM after 24 hrs by flow cytometry; assay type: functional
K562 [14] = experiment: Cell cycle arrest in human K562 cells assessed as accumulation at G0/G1 phase at 2.2 uM after 24 hrs by flow cytometry; assay type: functional
K562 [15] = experiment: Cell cycle arrest in human K562 cells assessed as accumulation at S phase at 2.2 uM after 24 hrs by flow cytometry; assay type: functional
K562 [16] = experiment: Cell cycle arrest in human K562 cells assessed as accumulation at G2/M phase at 2.2 uM after 24 hrs by flow cytometry; assay type: functional
K562 [17] = experiment: Cell cycle arrest in human K562 cells assessed as accumulation at G0/G1 phase at 1.5 uM after 24 hrs by flow cytometry; assay type: functional
K562 [18] = experiment: Cell cycle arrest in human K562 cells assessed as accumulation at G2/M phase at 1.5 uM after 24 hrs by flow cytometry; assay type: functional
K562 [19] = experiment: Cell cycle arrest in human K562 cells assessed as accumulation at S phase at 1.5 uM after 24 hrs by flow cytometry; assay type: functional
K562 [20] = experiment: Cell cycle arrest in human K562 cells assessed as accumulation at G2/M phase at 1.4 uM after 24 hrs by flow cytometry; assay type: functional
K562 [21] = experiment: Cell cycle arrest in human K562 cells assessed as accumulation at S phase at 1.4 uM after 24 hrs by flow cytometry; assay type: functional
K562 [22] = experiment: Cell cycle arrest in human K562 cells assessed as accumulation at G0/G1 phase at 1.4 uM after 24 hrs by flow cytometry; assay type: functional

Compound | IC50 (FM3A) [nM] | IC50 (CCRF-CEM) [nM] | IC50 (L1210) [nM] | IC50 (HeLa) [nM] | IC50 (MOLT-4) [nM] | IC50 [2] [nM] | inhibition (Bos taurus) [%] | other results
COc1ccc(-c2ccc(C(=O)c3cc(OC)c(OC)c(OC)c3)s2)cc1 | 2400 | 2200 | 2300 | 1000 | 460 | – | – | –
COc1cc(C(=O)c2ccc(-c3cccc(F)c3)s2)cc(OC)c1OC | 5600 | 2100 | 2400 | 1700 | 1200 | – | – | –
COc1cc(C(=O)/C=C/c2ccccc2)cc(OC)c1OC | > 10000 | > 10000 | > 10000 | > 10000 | > 10000 | – | – | –
COc1cc(C(=O)c2ccc(-c3ccsc3)s2)cc(OC)c1OC | 1800 | 1300 | 1300 | 1100 | 370 | – | – | –
COc1cc(C(=O)c2ccc(-c3cccs3)s2)cc(OC)c1OC | 460 | 430 | 530 | 470 | 300 | 800 | 82 | Activity (K562 [1]): 8%; Activity (K562 [3]): 75%; Activity (K562 [4]): 17%
COc1cc(C(=O)/C=C/c2ccc(Cl)cc2)cc(OC)c1OC | > 10000 | > 10000 | > 10000 | > 10000 | > 10000 | – | – | –
COc1cccc(-c2ccc(C(=O)c3cc(OC)c(OC)c(OC)c3)s2)c1 | 2400 | 2000 | 2500 | 1400 | 1800 | – | – | –
COc1cc(C(=O)c2ccc(-c3ccccc3F)s2)cc(OC)c1OC | 870 | 480 | 520 | 1400 | 330 | 2000 | 66 | Activity (K562 [5]): 81%; Activity (K562 [6]): 8%; Activity (K562 [7]): 11%
COc1cc(C(=O)c2ccc(-c3ccccc3)s2)cc(OC)c1OC | 460 | 480 | 560 | 310 | 400 | 1500 | 74 | Activity (K562 [8]): 18%; Activity (K562 [9]): 48%; Activity (K562 [10]): 34%
COc1ccc(/C=C/C(=O)c2cc(OC)c(OC)c(OC)c2)cc1OC | 10000 | 1900 | 8100 | 2000 | 3100 | – | – | –
COc1ccccc1/C=C/C(=O)c1cc(OC)c(OC)c(OC)c1 | 7900 | 1800 | 2100 | 1400 | 1900 | – | – | –
COc1cccc(/C=C/C(=O)c2cc(OC)c(OC)c(OC)c2)c1 | 11000 | 2200 | 4300 | 3700 | 3100 | – | – | –
COc1cc(C(=O)c2ccc(-c3ccccc3Cl)s2)cc(OC)c1OC | 1700 | 490 | 750 | 1600 | 1000 | – | – | –
COc1ccc(-c2ccc(C(=O)c3cc(OC)c(OC)c(OC)c3)s2)cc1OC | 960 | 540 | 520 | 500 | 380 | 3000 | 28 | Activity (K562 [11]): 57%; Activity (K562 [12]): 16%; Activity (K562 [13]): 27%
COc1ccc(/C=C/C(=O)c2cc(OC)c(OC)c(OC)c2)cc1 | 8400 | 1500 | 2800 | 1300 | 1400 | – | – | –
COc1cc(C(=O)c2ccc(-c3ccc(F)cc3)s2)cc(OC)c1OC | 1100 | 560 | 590 | 300 | 400 | 1100 | 66 | Activity (K562 [14]): 48%; Activity (K562 [15]): 31%; Activity (K562 [16]): 21%
COc1cc(C(=O)/C=C/c2ccc(F)cc2)cc(OC)c1OC | > 10000 | > 10000 | > 10000 | > 10000 | > 10000 | – | – | –
COc1cc(C(=O)c2ccc(-c3ccc([N+](=O)[O-])cc3)s2)cc(OC)c1OC | > 10000 | > 10000 | > 10000 | > 10000 | > 10000 | – | – | –
COc1ccccc1-c1ccc(C(=O)c2cc(OC)c(OC)c(OC)c2)s1 | 440 | 370 | 510 | 160 | 180 | 1300 | 74 | Activity (K562 [17]): 12%; Activity (K562 [18]): 62%; Activity (K562 [19]): 31%
COc1cc(C(=O)c2ccc(-c3ccc(C)cc3)s2)cc(OC)c1OC | 470 | 360 | 490 | 410 | 380 | 800 | 74 | Activity (K562 [20]): 85%; Activity (K562 [21]): 7%; Activity (K562 [22]): 8%
COc1cc(C(=O)c2ccc(-c3cccc([N+](=O)[O-])c3)s2)cc(OC)c1OC | 2400 | 1800 | 2100 | 1400 | 1700 | – | – | –
COc1cc(C(=O)c2ccc(-c3ccc(Cl)cc3)s2)cc(OC)c1OC | 4600 | 2300 | 2200 | 1500 | 1300 | – | – | –
COc1ccc(/C=C\c2cc(OC)c(OC)c(OC)c2)cc1O [COMBRETASTATIN A4] | – | – | – | – | – | 1400 | – | –
